Assay results reported in PMC5695149 (Theranostics, 2017).
Starred links: 1 amine or outer side, 2 acyl side, 3 side chain; linkers in the order of their positions; H or OH if unused. Positions of bridges follow the written chain, without caps; N, C: chain ends. Non-standard residues stand in square brackets, D forms with d. Residues, ends and D or L forms follow the SMILES beside them. hNle(4R-Ph,7-yl) = O=C([C@H](C[C@@H](CCC[*:3])c1ccccc1)N[*:1])[*:2]; X1 = C[C@H](CCC[*:3])C[C@H](N[*:1])C(=O)[*:2]

Experiments:
[1] = target: T1, MDMX (Homo sapiens, UniProt O15151); experiment: Fluorescence polarization assay, FITC-labeled peptide with GST-labeled MDMX; format: binding; details: compared within the library
T1 sequence (O15151 1-490): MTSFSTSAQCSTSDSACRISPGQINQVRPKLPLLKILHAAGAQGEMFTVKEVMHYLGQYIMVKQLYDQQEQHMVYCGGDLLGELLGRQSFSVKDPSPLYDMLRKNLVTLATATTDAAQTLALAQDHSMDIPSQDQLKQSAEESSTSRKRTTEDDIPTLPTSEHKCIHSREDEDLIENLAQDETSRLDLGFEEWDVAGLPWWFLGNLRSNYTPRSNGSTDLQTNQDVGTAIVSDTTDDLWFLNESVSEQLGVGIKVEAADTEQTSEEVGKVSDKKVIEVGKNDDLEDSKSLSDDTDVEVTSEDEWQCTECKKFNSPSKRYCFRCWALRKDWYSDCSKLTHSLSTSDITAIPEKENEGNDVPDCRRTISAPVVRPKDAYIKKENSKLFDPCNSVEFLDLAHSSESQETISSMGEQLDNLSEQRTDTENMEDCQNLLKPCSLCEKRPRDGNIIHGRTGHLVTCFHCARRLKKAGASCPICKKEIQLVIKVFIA
Procedure, shortened: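 Fluorescence polarization: FITC-labelled peptide (10 or 20 nM) incubated with MDMX protein in 140 mM NaCl, 50 mM Tris pH 8.0 for 1 h at room temperature. Peptide concentration set from FITC absorbance at 494 nm. Kd obtained by nonlinear regression of dose-response curves.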

[2] = test system: Skov-3 cells; experiment: Cell viability; format: cell-based; details: Skov-3 (mutant p53), up to 50 μM, 48 h
Procedure, shortened: (§1)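 MTT assay: cells at 5 × 10^3/well were exposed to test compound (3.12, 6.25, 12.5, 25, 50 µM) in serum-free medium for 4 h. Serum was then restored for a further 44 h. MTT (5 mg/mL in PBS) was added for 4 h at 37 °C, 5% CO2. Formazan was dissolved in DMSO and absorbance read at 490 nm. At least three independent measurements, SEM shown.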

[3] = test system: MDA-231 cells; experiment: Cell viability; format: cell-based; details: MDA-231 (mutant p53), up to 50 μM, 48 h
Procedure, shortened: as §1

[4] = test system: HEK-293 cells; experiment: Cell viability; format: cell-based; details: HEK-293 normal cells, 3.12-50 µM, 48 h
Procedure, shortened: (§2)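 MTT viability assay. Cells were seeded at 5 × 10³/well and given the test compound at 3.12, 6.25, 12.5, 25 or 50 µM in serum-free medium for 4 h. Serum was then replaced and cells incubated a further 44 h. MTT (5 mg/mL in PBS) was added for 4 h at 37 °C, 5% CO2, and formazan was dissolved in DMSO. A490 was read. SEM from at least three independent measurements.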

[5] = test system: QSG-7701 cells; experiment: Cell viability; format: cell-based; details: QSG-7701 normal cells, 3.12-50 µM, 48 h
Procedure, shortened: as §2

[6] = test system: p53; experiment: Western blot of p53 expression, PA-1; format: cell-based, human; details: PA-1, 40 µM peptide, 48 h
Procedure, shortened: (§3)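 Cells in 6-well plates were treated 48 h, then lysed in Tris-SDS buffer (pH 6.8). 20 μg protein was run on 10% SDS-PAGE and transferred to nitrocellulose. Blots were probed overnight at 4 °C with rabbit monoclonal anti-p53 (1:500), with pan-actin (1:1000) as reference. Goat secondary antibodies were applied 1 h at room temperature, with chemiluminescent detection.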

[7] = test system: p53; experiment: Western blot of p53 expression, MCF-7; format: cell-based; details: MCF-7, 40 µM peptide, 48 h
Procedure, shortened: as §3

[8] = test system: PA-1 cells; experiment: Cellular uptake of FITC-labelled peptides, confocal microscopy and FACS, PA-1; format: cell-based, human; details: 37°C, 2 h
[9] = test system: MCF-7 cells; experiment: Cellular uptake of FITC-labelled peptides, confocal microscopy, MCF-7; format: cell-based; details: MCF-7, FITC-labeled peptide, 37°C, 2 h
Procedure, shortened: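 Cells in DMEM + 10% FBS (50000/well) were grown 1 day to ~80% adherence. FITC-labelled peptide (1 mM DMSO stock) was added to 5 µM final at 37 °C. Cells were washed 3× in PBS, fixed in 4% formaldehyde for 10 min, stained with DAPI 1 μg/mL for 5 min, and imaged by confocal microscopy. PA-1 uptake was also quantified by flow cytometry.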

[10] = target: p53-MDM2 binding (Homo sapiens, UniProt Q00987); experiment: Immunoprecipitation of p53-MDM2 from PA-1 cell lysates, western blotting; format: cell-based; details: PA-1, 40 μM, 4 h, versus DMSO control, 10% FBS
Sequence of p53-MDM2 binding (Q00987 whole entry): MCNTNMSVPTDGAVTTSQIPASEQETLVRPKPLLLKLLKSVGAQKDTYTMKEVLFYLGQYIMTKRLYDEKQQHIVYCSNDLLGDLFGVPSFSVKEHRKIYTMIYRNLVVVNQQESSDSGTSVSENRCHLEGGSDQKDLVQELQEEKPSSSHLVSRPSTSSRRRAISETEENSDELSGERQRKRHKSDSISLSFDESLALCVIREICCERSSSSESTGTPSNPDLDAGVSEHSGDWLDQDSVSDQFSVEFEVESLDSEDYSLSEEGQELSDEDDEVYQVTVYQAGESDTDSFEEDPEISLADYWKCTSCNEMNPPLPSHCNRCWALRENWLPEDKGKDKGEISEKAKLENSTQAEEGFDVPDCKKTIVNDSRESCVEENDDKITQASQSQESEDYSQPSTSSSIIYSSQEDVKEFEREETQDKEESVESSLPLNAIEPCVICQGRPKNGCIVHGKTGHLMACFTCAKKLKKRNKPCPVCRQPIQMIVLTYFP
Procedure, shortened: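 Exponentially growing PA-1 cells received the test compound or an equal volume of DMSO. Cells were lysed in 50 mM Tris pH 8.0, 150 mM NaCl, 1 mM EDTA, 0.5% NP-40. Extract (500 µg) was precleared 2 h on protein G Sepharose, then incubated with rabbit monoclonal anti-p53 or mouse monoclonal anti-MDM2. Complexes were captured on protein G beads overnight at 4 °C and washed five times in cold lysis buffer. Western blots were probed for p53, MDM2 and pan-actin.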

[11] = test system: sox2 and foxA2 genes; experiment: RT-qPCR of stemness and differentiation genes, PA-1; format: cell-based, human; details: PA-1, 40 µM, 48 h
Procedure, shortened: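 Exponentially growing PA-1 cells were seeded in 6-well plates and treated 48 h with 40 µM peptide; nutlin-3a at 1 µM was the comparator. mRNA was quantified by real-time qPCR and expressed as fold increase. Triplicates from three independent experiments, SEM shown.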

[12] = test system: PA-1 cells; experiment: Annexin-V/PI apoptosis assay, PA-1; format: cell-based, human; details: PA-1, 40 μM peptides or 5 μM nutlin-3a, 48 h
Procedure, shortened: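 Exposed PA-1 cells were stained with Annexin-V/PI. Apoptotic cells were counted as the sum of quadrants Q1+Q2+Q3 and reported as a ratio of total cells.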

[13] = test system: PA-1 cells; experiment: Cell cycle analysis by PI staining and flow cytometry, PA-1; format: cell-based, human; details: PA-1, 40 μM peptides or 5 μM nutlin-3a, 48 h
[14] = test system: QSG-7701 cells; experiment: Cell cycle analysis by PI staining and flow cytometry, QSG-7701; format: cell-based; details: QSG-7701, 48 h, PI staining
[15] = test system: caspase-3; experiment: Caspase-3 activity assay, PA-1; format: cell-based, human
Procedure, shortened: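 Apoptosis in PA-1 cells was read as caspase-3 activity after exposing the cells to a caspase-3-specific substrate.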

[16] = test system: p53; experiment: p53 accumulation kinetics in HCT-116 Venus knock-in cell line; format: cell-based; details: HCT-116 p53-VKI; PhR 40 µM; nutlin-3a 0.5 or 5 µM (Fig. S9 legend)
[17] = test system: PA-1 xenograft; experiment: Antitumor efficacy in PA-1 human xenograft model; format: in vivo, mice; details: for mice that died during the treatment period: 21 days of treatment
Procedure, shortened: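 Female athymic nude mice (BALB/c nu, 6 weeks) received 1 × 10^7 PA-1 cells in DMEM subcutaneously in the lower flank. After 10-15 days, mice with 100-150 mm3 tumors were randomized into 3 groups of 5-6. Test compound at 10 mg/kg, or PBS as negative control, was injected intratumorally every 2 days from day 0 for 21 days. Mice were followed a further 24 days; survival plotted as Kaplan-Meier curves.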

[18] = Mice voluntary cage-wheel exercise assay; format: in vivo; details: BALB/c mice, 10 mg/kg subcutaneous, 20 days
Procedure, shortened: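 BALB/c mice were randomly split into two groups given a single subcutaneous injection of PBS or test compound (10 mg/kg). Voluntary cage-wheel running cycles were recorded over 20 days after injection.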

[19] = Histological analysis; format: in vivo; details: 21 days after injection, compared with PBS-treated mice
Procedure, shortened: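 Tumor, heart, liver, spleen, lung, kidney and brain were harvested 21 days after injection. Tissue sections were stained with hematoxylin and eosin and examined for histological changes.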

[20] = test system: p53 and p21; experiment: Immunohistochemistry of tumor tissues; format: in vivo, mice; details: PA-1 xenograft tumor tissue, 10 mg/kg
[21] = PA-1 xenograft, 10 mg/kg every other day

Row | SMILES | binding ability toward MDMX [1] | effect on cell viability [2] | effect on cell viability [3] | effect on cell growth and proliferation [4] | effect on cell growth and proliferation [5] | p53 expression (western blot) [6] | p53 expression (western blot) [7] | time to highest levels of p53 and p21 [16] [h] | mice that died during the treatment period [17, 21] | further results
1 | CC(=O)N[C@@H](CC(C)C)C(=O)N[C@H](C(=O)N[C@@H](Cc1ccccc1)C(=O)N[C@H]1CSCCC[C@@H](C)C[C@@H](C(=O)N[C@@H](CCC(N)=O)C(=O)N[C@@H](CC(C)C)C(=O)N[C@H](C(=O)N[C@@H](CO)C(N)=O)[C@@H](C)O)NC(=O)[C@H](Cc2c[nH]c3ccccc23)NC(=O)[C@H](Cc2ccc(O)cc2)NC(=O)[C@H](Cc2c[nH]cn2)NC1=O)[C@@H](C)O [MeR] (Ac-LTFCHYW[X1]QLTS-NH2; thioether 4-8; N-terminus assumed) | highest binding abilities | Negligible effects | Negligible effects | little effect on the cell growth and proliferation | little effect on the cell growth and proliferation | upregulated | upregulated | – | – | –
2 | CC(=O)N[C@@H](CC(C)C)C(=O)N[C@H](C(=O)N[C@@H](Cc1ccccc1)C(=O)N[C@H]1CSCCC[C@@H](c2ccccc2)C[C@@H](C(=O)N[C@@H](CCC(N)=O)C(=O)N[C@@H](CC(C)C)C(=O)N[C@H](C(=O)N[C@@H](CO)C(N)=O)[C@@H](C)O)NC(=O)[C@H](Cc2c[nH]c3ccccc23)NC(=O)[C@H](Cc2ccc(O)cc2)NC(=O)[C@H](Cc2c[nH]cn2)NC1=O)[C@@H](C)O [PhR] (Ac-LTFCHYW[hNle(4R-Ph,7-yl)]QLTS-NH2; thioether 4-8; N-terminus assumed) | highest binding abilities | Negligible effects | Negligible effects | little effect on the cell growth and proliferation | little effect on the cell growth and proliferation | upregulated | upregulated | 12 | no mice died | cellular uptake, comparison ([8]; PA-1, 5 µM FITC-labelled peptide, confocal and flow cytometry): higher cellular uptake than MeR; internalization, live cell confocal imaging ([8]; PA-1, 5 uM, live cells): internalized into the cells both in the cytoplasm and nucleus; cellular uptake, comparison [9]: higher cellular uptake than MeR; MDM2 protein bound to p53 (IP and western blotting) [10]: substantial reduction of MDM2 protein bound to p53; expression of differentiation gene foxA2 (qPCR) [11]: upregulation; expression of stemness gene sox2 (qPCR) [11]: significant downregulation; apoptotic effect (Annexin-V/PI) [12]: more pronounced in PA-1 than those of MeR and nutlin-3a; cell-cycle arrest [13]: more effective in inducing cell-cycle arrest in the G2/M phase than MeR and nutlin-3a; cell-cycle arrest in normal cell line [14]: did not induce cell cycle arrest; apoptosis by caspase-3 activity ([15]; PA-1, dose ladder): dose-dependent apoptosis; survival (Kaplan-Meier) ([17]; treated for 21 days and raised for another 24 days post treatment): able to prolong the lives of the mice; voluntary running cycles versus PBS group [18]: no significant differences; histological changes of major organs (H&E) [19]: no signs of organ lesions; p53 and p21 expression in tumor tissues (immunohistochemistry) [20]: higher expression levels of p53 and p21
3 | COc1ccc(C2=N[C@@H](c3ccc(Cl)cc3)[C@@H](c3ccc(Cl)cc3)N2C(=O)N2CCNC(=O)C2)c(OC(C)C)c1 [nutlin-3a] | – | – | – | – | – | – | – | 48 | three in ten | apoptosis by caspase-3 activity ([15]; PA-1, at a low dose): minimal apoptosis; caspase-3 activity ([15]; PA-1, at higher doses (>5 μM)): no caspase-3 activity was detected; mice death in the first week of treatment [17, 21]: 20%; tumor growth inhibition (TGI) ([17]; PA-1 xenograft, athymic nude mice, 10 mg/kg every other day, intratumoral injection, 3 weeks): 30%
